Experimental data: ChEMBL document CHEMBL1143844, “Biochemical studies on the mechanism of human immunodeficiency virus type 1 reverse transcriptase resistance to 1-(beta-D-dioxolane)thymine triphosphate” (Antimicrob Agents Chemother, 2007)

What was measured:
[1] = Inhibition of HIV1 reverse transcriptase 75I/77L/116Y/151M mutant in presence of 5 mM ATP by heteropolymeric DNA polymerase assay; parameters: species or system Human immunodeficiency virus 1
How it was run: (§1)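 Heteropolymeric DNA polymerase assay with ATP added at 5 mM. Purified HIV-1 RT at 30–100 pM acts on a plate-bound DNA primer with a 5′-A12-(GTCA)5-3′ template. dATP, dGTP, dCTP and BrdUTP at 1.0 μM each. Incubation 180 min at 33°C. BrdUMP incorporation read via anti-BrdU-AP at 405 nm after NaOH dehybridization. IC50 from seven inhibitor concentrations, at least two experiments in duplicate.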

[2] = target: T1, Human immunodeficiency virus type 1 reverse transcriptase (Human immunodeficiency virus 1, UniProt Q72547); test: Inhibition of HIV1 LAI reverse transcriptase wild type LAI by heteropolymeric DNA polymerase assay
How it was run: (§2)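 Heteropolymeric assay without ATP: plate-bound 18-mer DNA primer (~110 nM) with 50-mer 5′-A12-(GTCA)5 template (190 nM). dATP, dGTP, dCTP and BrdUTP at 1.0 μM each, in HEPES 50 mM pH 7.3, MgCl2 10 mM. RT 30–100 pM, 33°C for 180 min, then NaOH dehybridization and anti-BrdU-AP tracer read at 405 nm. IC50 from seven triphosphate concentrations; two to four runs in duplicate.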

[3] = target: T1, Human immunodeficiency virus type 1 reverse transcriptase; test: Inhibition of HIV1 pNL4-3 reverse transcriptase wild type pNL4-3 by heteropolymeric DNA polymerase assay; how it was run: as §2
[4] = Inhibition of HIV1 pNL4-3 reverse transcriptase 115F mutant by heteropolymeric DNA polymerase assay; parameters: species or system Human immunodeficiency virus 1
How it was run: (§3)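 Purified p66/p51 HIV-1 RT, or p66 homodimer for 65R, at 30–100 pM (about 1.5–4.5 mU/well). Plate-bound 18-mer DNA primer on a 50-base 5′-A12-(GTCA)5-3′ DNA template. dATP, dGTP, dCTP and BrdUTP at 1.0 μM each, no ATP. Buffer: HEPES 50 mM pH 7.3, 10 mM MgCl2. Incubation 180 min at 33°C, NaOH dehybridization, anti-BrdU-AP tracer, A405. IC50 from seven inhibitor concentrations, at least two experiments in duplicate.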

[5] = Inhibition of HIV1 reverse transcriptase wild type HXB2(a) in presence of 1 uM dNTP by heteropolymeric DNA polymerase assay; parameters: species or system Human immunodeficiency virus 1
How it was run: (§4)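 Heteropolymeric DNA assay containing 5 mM ATP on the 5′-A12-(GTCA)5 template, with each dNTP (BrdUTP in place of TTP) at 1 μM or, in the modified version, 20 μM. HEPES 50 mM pH 7.3, MgCl2 10 mM, 33°C for 180 min, then NaOH step and anti-BrdU-AP readout at 405 nm. Mean IC50 from at least two runs in duplicate.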

[6] = Inhibition of HIV1 reverse transcriptase 41L/69S-SG/210W/215Y mutant in presence of 5 mM ATP by heteropolymeric DNA polymerase assay; parameters: species or system Human immunodeficiency virus 1; how it was run: as §1
[7] = Inhibition of HIV1 reverse transcriptase 41L/67N/70R/184V/210W/215Y mutant in presence of 5 mM ATP by heteropolymeric DNA polymerase assay; parameters: species or system Human immunodeficiency virus 1; how it was run: as §1
[8] = Inhibition of HIV1 reverse transcriptase 184V mutant in presence of 5 mM ATP by heteropolymeric DNA polymerase assay; parameters: species or system Human immunodeficiency virus 1; how it was run: as §1
[9] = Inhibition of HIV1 reverse transcriptase wild type HXB2(a) in presence of 5 mM ATP by heteropolymeric DNA polymerase assay; parameters: species or system Human immunodeficiency virus 1
How it was run: (§5)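 Heteropolymeric DNA assay with 5 mM ATP added: immobilized 18-mer primer, 5′-A12-(GTCA)5 50-mer template, dATP/dGTP/dCTP/BrdUTP at 1.0 μM each, HEPES 50 mM pH 7.3, MgCl2 10 mM. RT 30–100 pM, incubated at 33°C for 180 min. NaOH strand separation, then anti-BrdU-AP detection at 405 nm. IC50 fitted from seven inhibitor concentrations; two to four runs in duplicate.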

[10] = Inhibition of HIV1 reverse transcriptase 75I/77L/116Y/151M/184V mutant in presence of 5 mM ATP by heteropolymeric DNA polymerase assay; parameters: species or system Human immunodeficiency virus 1; how it was run: as §1
[11] = Inhibition of HIV1 reverse transcriptase wild type HXB2(b) in presence of 5 mM ATP by heteropolymeric DNA polymerase assay; parameters: species or system Human immunodeficiency virus 1; how it was run: as §5
[12] = target: T1, Human immunodeficiency virus type 1 reverse transcriptase; test: Inhibition of HIV1 LAI reverse transcriptase wild type in presence of 5 mM ATP by heteropolymeric DNA polymerase assay; how it was run: as §5
[13] = Inhibition of HIV1 LAI reverse transcriptase 65R mutant in presence of 5 mM ATP by heteropolymeric DNA polymerase assay; parameters: species or system Human immunodeficiency virus 1; how it was run: as §1
[14] = target: T1, Human immunodeficiency virus type 1 reverse transcriptase; test: Inhibition of HIV1 pNL4-3 reverse transcriptase wild type pNL4-3 in presence of 5 mM ATP by heteropolymeric DNA polymerase assay; how it was run: as §5
[15] = Inhibition of HIV1 pNL4-3 reverse transcriptase 115F mutant in presence of 5 mM ATP by heteropolymeric DNA polymerase assay; parameters: species or system Human immunodeficiency virus 1; how it was run: as §1
[16] = Inhibition of HIV1 reverse transcriptase 184V mutant by heteropolymeric DNA polymerase assay; parameters: species or system Human immunodeficiency virus 1; how it was run: as §3
[17] = Inhibition of HIV1 reverse transcriptase 41L/69S-SG/210W/215Y mutant by heteropolymeric DNA polymerase assay; parameters: species or system Human immunodeficiency virus 1; how it was run: as §3
[18] = Inhibition of HIV1 reverse transcriptase 75I/77L/116Y/151M mutant by heteropolymeric DNA polymerase assay; parameters: species or system Human immunodeficiency virus 1; how it was run: as §3
[19] = Inhibition of HIV1 reverse transcriptase 75I/77L/116Y/151M/184V mutant by heteropolymeric DNA polymerase assay; parameters: species or system Human immunodeficiency virus 1; how it was run: as §3
[20] = Inhibition of HIV1 reverse transcriptase 41L/67N/70R/210W/215Y mutant in presence of 20 uM dNTP by heteropolymeric DNA polymerase assay; parameters: species or system Human immunodeficiency virus 1
How it was run: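 DNA polymerase assay with 5 mM ATP and purified HIV-1 RT (HXB2 background) on a plate-bound primer with a 5′-A12-(GTCA)5-3′ template. Each dNTP (dATP, dGTP, dCTP, BrdUTP) is set at either 1 μM or 20 μM. Incubation 180 min at 33°C, anti-BrdU-AP readout at 405 nm. IC50 from at least two experiments in duplicate. Fold change is relative to wild-type RT at the same dNTP level.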

[21] = Inhibition of HIV1 reverse transcriptase wild type HXB2(a) in presence of 5'-A12-(GTCA)5-3' by heteropolymeric DNA polymerase assay; parameters: species or system Human immunodeficiency virus 1; how it was run: as §4
[22] = Inhibition of HIV1 HXB2 reverse transcriptase 41L/67N/70R/215Y/219Q mutant in presence of 5 mM ATP by heteropolymeric DNA polymerase assay
[23] = Inhibition of HIV1 reverse transcriptase 41L/69S-SG/210W/215Y mutant in presence of 5'-A12-(GTCA)5-3' by heteropolymeric DNA polymerase assay
[24] = Inhibition of HIV1 reverse transcriptase wild type HXB2(a) in presence of 3.2 mM ATP by prA/odT assay; parameters: species or system Human immunodeficiency virus 1

Structure (SMILES) | IC50 [1] [µM] | IC50 [2] [µM] | IC50 [3] [µM] | IC50 [4] [µM] | IC50 [5] [µM] | IC50 [6] [µM] | IC50 [7] [µM] | IC50 [8] [µM] | IC50 [9] [µM] | IC50 [10] [µM] | IC50 [11] [µM] | IC50 [12] [µM] | IC50 [13] [µM] | IC50 [14] [µM] | IC50 [15] [µM] | IC50 [16] [µM] | IC50 [17] [µM] | IC50 [18] [µM] | IC50 [19] [µM] | IC50 [20] [µM] | further results
C[C@H](Cn1cnc2c(N)ncnc21)OCP(=O)(O)OP(=O)(O)OP(=O)(O)O | 11 | 0.55 | 1.2 | 1.1 | 3.3 | 24 | 5.9 | 2.3 | 3.3 | 4.6 | 3.2 | 1.3 | 21 | 4 | 3.7 | 2.2 | 3.7 | 8 | 2.9 | 49 | IC50 [21]: 3.3 µM; IC50 [22]: 10.5 µM; IC50 [23]: 24 µM
Cc1cn([C@H]2CO[C@@H](COP(=O)(O)OP(=O)(O)OP(=O)(O)O)O2)c(=O)[nH]c1=O | 6.1 | 0.11 | 0.1 | 0.08 | 0.38 | 1.6 | 0.7 | 0.5 | 0.38 | 15 | 0.38 | 0.19 | 0.75 | 0.3 | 0.2 | 0.18 | 0.11 | 2.1 | 7.1 | 2.4 | IC50 [21]: 0.38 µM; Ki [24]: 0.0028 µM; IC50 [22]: 0.84 µM; IC50 [23]: 1.6 µM
Cc1cn([C@H]2C[C@H](N=[N+]=[N-])[C@@H](COP(=O)(O)OP(=O)(O)OP(=O)(O)O)O2)c(=O)[nH]c1=O [ZIDOVUDINE TRIPHOSPHATE] | 9 | 0.08 | 0.13 | 0.13 | 0.46 | 4.4 | 0.9 | 0.52 | 0.46 | 22 | 0.48 | 0.3 | 0.61 | 0.42 | 0.55 | 0.25 | 0.16 | 5.1 | 10.6 | 16 | IC50 [21]: 0.46 µM; Ki [24]: 0.0054 µM; IC50 [22]: 2.5 µM; IC50 [23]: 4.4 µM
